In ChEMBL document CHEMBL1128345, “Derivatives of 2-[[N-(Aminocarbonyl)-N-hydroxyamino]methyl]-1,4- benzodioxan as orally active 5-lipoxygenase inhibitors” (J Med Chem, 1995):
Several values for one entry are separate records, joined by “and”; a condition that tells them apart may be missing. Equal entries are not always repeated.

Legend:
[1] = biological target: T1, Polyunsaturated fatty acid 5-lipoxygenase (Homo sapiens) (UniProt P09917); test: Ex vivo inhibition of 5-LO was determined by the measurement of A-23187-stimulated LTB4 production in dog blood at 24h, following intravenous administration at the dose of 1.0 mg/kg; type: functional, organism-based; parameters: dose 1 mg/kg; conditions: Canis lupus familiaris, target entry is the homologue from another species
T1 sequence (whole entry): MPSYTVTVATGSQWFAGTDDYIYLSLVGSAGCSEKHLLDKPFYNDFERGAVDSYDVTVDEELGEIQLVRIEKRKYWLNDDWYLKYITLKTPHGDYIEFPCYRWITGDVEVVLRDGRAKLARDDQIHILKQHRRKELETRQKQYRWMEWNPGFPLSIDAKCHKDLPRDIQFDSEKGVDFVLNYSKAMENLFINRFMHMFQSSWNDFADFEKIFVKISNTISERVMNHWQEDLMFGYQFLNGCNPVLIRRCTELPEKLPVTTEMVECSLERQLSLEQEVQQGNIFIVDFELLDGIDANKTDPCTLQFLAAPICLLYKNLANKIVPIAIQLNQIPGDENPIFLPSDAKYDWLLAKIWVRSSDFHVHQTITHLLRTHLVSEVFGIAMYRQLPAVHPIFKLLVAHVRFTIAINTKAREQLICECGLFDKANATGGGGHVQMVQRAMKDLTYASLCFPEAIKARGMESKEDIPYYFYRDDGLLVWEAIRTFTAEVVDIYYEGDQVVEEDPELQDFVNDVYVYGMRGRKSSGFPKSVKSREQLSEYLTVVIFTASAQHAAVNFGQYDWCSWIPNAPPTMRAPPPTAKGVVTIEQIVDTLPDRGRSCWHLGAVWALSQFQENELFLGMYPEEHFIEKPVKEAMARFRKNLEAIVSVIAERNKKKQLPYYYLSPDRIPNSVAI
Outline: (§1)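 Dogs received a single iv dose. Whole blood was sampled at the stated time after dosing and stimulated ex vivo with calcium ionophore A23187. LTB4 was quantitated by radioimmunoassay. Percent inhibition was calculated against each animal's pre-dose LTB4 value. One to three experiments were run per dose.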

[2] = biological target: T1, Polyunsaturated fatty acid 5-lipoxygenase (Homo sapiens); test: Ex vivo inhibition of 5-LO was determined by the measurement of A-23187-stimulated LTB4 production in dog blood at 9.0h, following intravenous administration at the dose of 1.0 mg/kg; type: functional, organism-based; parameters: dose 1 mg/kg; conditions: Canis lupus familiaris, target entry is the homologue from another species; outline: as §1
[3] = biological target: T1, Polyunsaturated fatty acid 5-lipoxygenase (Homo sapiens); test: Ex vivo inhibition of 5-LO was determined by the measurement of A-23187-stimulated LTB4 production in dog blood at 0.5h, following intravenous administration at the dose of 1.0 mg/kg; type: functional, organism-based; parameters: dose 1 mg/kg; conditions: Canis lupus familiaris, target entry is the homologue from another species; outline: as §1
[4] = Duration of action was defined as the period of time from maximum inhibition of A-23187-stimulated LTB4 formation to the time where 50% of maximum inhibition is reached
Outline: (§2)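 Dogs got a single iv or oral dose. Whole blood was drawn at set times afterwards and stimulated ex vivo with the calcium ionophore A23187. LTB4 was measured by radioimmunoassay, and inhibition was taken as the change from the pre-dose LTB4 value. DA, the time from maximum inhibition to 50% of maximum, was read graphically from the plot of percent inhibition vs time.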

[5] = biological target: T1, Polyunsaturated fatty acid 5-lipoxygenase (Homo sapiens); test: Ex vivo inhibition of 5-LO was determined by the measurement of A-23187-stimulated LTB4 production in dog blood at 3.0h, following intravenous administration at the dose of 1.0 mg/kg; type: functional, organism-based; parameters: dose 1 mg/kg; conditions: Canis lupus familiaris, target entry is the homologue from another species; outline: as §1
[6] = biological target: T1, Polyunsaturated fatty acid 5-lipoxygenase (Homo sapiens); test: Ex vivo inhibition of 5-LO was determined by the measurement of A-23187-stimulated LTB4 production in dog blood at 1.0h, following intravenous administration at the dose of 1.0 mg/kg; type: functional, organism-based; parameters: dose 1 mg/kg; conditions: Canis lupus familiaris, target entry is the homologue from another species; outline: as §1
[7] = biological target: T1, Polyunsaturated fatty acid 5-lipoxygenase (Homo sapiens); test: Ex vivo inhibition of 5-LO was determined by the measurement of A-23187-stimulated LTB4 production in dog blood at 0.25h, following intravenous administration at the dose of 1.0 mg/kg; type: functional, organism-based; parameters: dose 1 mg/kg; conditions: Canis lupus familiaris, target entry is the homologue from another species
Outline: (§3)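 Dog ex vivo assay: compound given as a single iv dose. Whole blood drawn at set times after dosing was stimulated ex vivo with calcium ionophore A23187. LTB4 was quantitated by radioimmunoassay. Percent inhibition at each time point was calculated against the LTB4 value before dosing. n = 1–3 experiments per compound.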

[8] = biological target: T1, Polyunsaturated fatty acid 5-lipoxygenase (Homo sapiens); test: Ex vivo inhibition of 5-LO was determined by the measurement of A-23187-stimulated LTB4 production in dog blood at 0.08h, following intravenous administration at the dose of 1.0 mg/kg; type: functional, organism-based; parameters: dose 1 mg/kg; conditions: Canis lupus familiaris, target entry is the homologue from another species; outline: as §1
[9] = biological target: T1, Polyunsaturated fatty acid 5-lipoxygenase (Homo sapiens); test: Ex vivo inhibition of 5-LO was determined by the measurement of A-23187-stimulated LTB4 production in dog blood at 6.0h, following intravenous administration at the dose of 1.0 mg/kg; type: functional, organism-based; parameters: dose 1 mg/kg; conditions: Canis lupus familiaris, target entry is the homologue from another species; outline: as §1
[10] = biological target: T1, Polyunsaturated fatty acid 5-lipoxygenase (Homo sapiens); test: Ex vivo inhibition of 5-lipoxygenase was determined by the measurement of A-23187-stimulated LTB4 production in dog blood at 0.5h, following intravenous administration at the dose of 1.0 mg/kg; type: functional, organism-based; parameters: dose 1 mg/kg; conditions: Canis lupus familiaris, target entry is the homologue from another species; outline: as §1
[11] = biological target: T1, Polyunsaturated fatty acid 5-lipoxygenase (Homo sapiens); test: Ex vivo inhibition of 5-lipoxygenase was determined by the measurement of A-23187-stimulated LTB4 production in dog blood at 0.08h, following intravenous administration at the dose of 1.0 mg/kg; type: functional, organism-based; parameters: dose 1 mg/kg; conditions: Canis lupus familiaris, target entry is the homologue from another species; outline: as §1
[12] = biological target: T1, Polyunsaturated fatty acid 5-lipoxygenase (Homo sapiens); test: Ex vivo inhibition of 5-lipoxygenase was determined by the measurement of A-23187-stimulated LTB4 production in dog blood at 6.0h, following intravenous administration at the dose of 1.0 mg/kg; type: functional, organism-based; parameters: dose 1 mg/kg; conditions: Canis lupus familiaris, target entry is the homologue from another species; outline: as §1
[13] = biological target: T1, Polyunsaturated fatty acid 5-lipoxygenase (Homo sapiens); test: Ex vivo inhibition of 5-lipoxygenase was determined by the measurement of A-23187-stimulated LTB4 production in dog blood at 0.25h, following intravenous administration at the dose of 1.0 mg/kg; type: functional, organism-based; parameters: dose 1 mg/kg; conditions: Canis lupus familiaris, target entry is the homologue from another species; outline: as §3
[14] = biological target: T1, Polyunsaturated fatty acid 5-lipoxygenase (Homo sapiens); test: Ex vivo inhibition of 5-lipoxygenase was determined by the measurement of A-23187-stimulated LTB4 production in dog blood at 1.0h, following intravenous administration at the dose of 1.0 mg/kg; type: functional, organism-based; parameters: dose 1 mg/kg; conditions: Canis lupus familiaris, target entry is the homologue from another species; outline: as §1
[15] = biological target: T1, Polyunsaturated fatty acid 5-lipoxygenase (Homo sapiens); test: Ex vivo inhibition of 5-lipoxygenase was determined by the measurement of A-23187-stimulated LTB4 production in dog blood at 24h, following intravenous administration at the dose of 1.0 mg/kg; type: functional, organism-based; parameters: dose 1 mg/kg; conditions: Canis lupus familiaris, target entry is the homologue from another species; outline: as §1
[16] = biological target: T1, Polyunsaturated fatty acid 5-lipoxygenase (Homo sapiens); test: Ex vivo inhibition of 5-lipoxygenase was determined by the measurement of A-23187-stimulated LTB4 production in dog blood at 9.0h, following intravenous administration at the dose of 1.0 mg/kg; type: functional, organism-based; parameters: dose 1 mg/kg; conditions: Canis lupus familiaris, target entry is the homologue from another species; outline: as §1
[17] = Duration of action of 5-LO was defined as the period of time from maximum inhibition of A-23187-stimulated LTB4 formation to the time where 50% of maximum inhibition is reached; outline: as §2

Row | Structure (SMILES) | inhibition [1] [%] | inhibition [2] [%] | inhibition [3] [%] | Duration of action [4] | inhibition [5] [%] | inhibition [6] [%] | inhibition [7] [%] | inhibition [8] [%] | inhibition [9] [%] | inhibition [10] [%] | inhibition [11] [%] | inhibition [12] [%] | inhibition [13] [%] | inhibition [14] [%] | inhibition [15] [%] | inhibition [16] | Duration of action [17] [h]
1 | NC(=O)N(O)CC1COc2cc(Oc3ccccc3)ccc2O1 (stereo unspecified) | 2 | 9 | 100 | 1.7 h | 14 | 98 | 100 | 100 | 1 |  |  |  |  |  |  |  | 
2 | NC(=O)N(O)CC1COc2ccc(Oc3ccc(F)cc3)cc2O1 (stereo unspecified) |  |  |  | 8.2 h and 8.5 h |  |  |  |  |  | 94 | 94 | 63 | 98 | 92 | 17 | 34% and 48% | 
3 | CCCCNC(=O)N(O)CC1COc2ccccc2O1 (stereo unspecified) |  |  |  | 0.7 h |  |  |  |  |  | 64 | 100 | 0 | 100 | 45 |  |  | 
4 | NC(=O)N(O)C[C@@H]1COc2ccc(Oc3ccc(F)cc3)cc2O1 | 0 | 0 |  | 3.8 h and 3.7 h |  |  |  |  | 15 | 100 | 100 |  | 100 | 100 |  |  | 

Other lines, results leading:

Row | inhibition [1] [%] | inhibition [2] [%] | inhibition [3] [%] | Duration of action [4] | inhibition [5] [%] | inhibition [6] [%] | inhibition [7] [%] | inhibition [8] [%] | inhibition [9] [%] | inhibition [10] [%] | inhibition [11] [%] | inhibition [12] [%] | inhibition [13] [%] | inhibition [14] [%] | inhibition [15] [%] | inhibition [16] | Duration of action [17] [h] | Structure (SMILES)
5 |  |  |  | 1.5 h |  |  |  |  |  | 98 | 100 | 0 | 100 | 74 | 0 | 9% |  | CNC(=O)N(O)CC1COc2ccc(Oc3ccccc3)cc2O1 (stereo unspecified)
6 |  |  |  | 8.5 h and 9.8 h |  |  |  |  |  | 91 | 96 | 56 | 94 | 87 | 27 | 47% |  | CC(c1cc2ccccc2s1)N(O)C(N)=O (stereo unspecified) [ZILEUTON]
7 |  |  |  |  |  |  |  |  |  |  |  |  |  |  |  |  | 8.4 | NC(=O)N(O)C[C@H]1COc2ccc(Oc3ccc(F)cc3)cc2O1
8 |  |  |  | 4 h |  |  |  |  |  | 100 | 100 | 22 | 100 | 100 | 4 | 0% |  | NC(=O)N(O)CC1COc2ccc(Oc3ccccc3)cc2O1 (stereo unspecified)
